# Measured values taken from paper PMC4367188 (ACS Chemical Neuroscience, 2015).
# Columns and labels:
# [1] = target: Transporter, Dopamine (DAT) (Homo sapiens, UniProt Q01959); assay: Lead Profiling Screen radioligand binding
# [2] = brain tissue distribution in Sprague-Dawley rats; assay type: in vivo; settings: male, rat, brain/plasma, iv, 1 mg/kg
# [3] = target: Adrenergic α1B (Rattus norvegicus, UniProt P15823); assay: Lead Profiling Screen radioligand binding
# [4] = target: Opiate δ1 (OP1, DOP) (Homo sapiens, UniProt P41143); assay: Lead Profiling Screen radioligand binding
# [5] = target: Adenosine A1 (Homo sapiens, UniProt P30542); assay: Lead Profiling Screen radioligand binding
# [6] = test system: Potassium Channel [KATP]; assay: Lead Profiling Screen radioligand binding; settings: 10 μM ML352
# [7] = test system: Glutamate, Kainate; assay: Lead Profiling Screen radioligand binding; settings: 10 μM ML352
# [8] = target: Endothelin ETA (Homo sapiens, UniProt P25101); assay: Lead Profiling Screen radioligand binding
# [9] = target: Transporter, Serotonin (5-hydroxytryptamine) (SERT) (Homo sapiens, UniProt P31645); assay: Lead Profiling Screen radioligand binding
# [10] = intrinsic clearance in hepatic microsomes; assay type: in vitro ADME; settings: rat; predicted hepatic clearance from microsomal CLint
# [11] = target: Bradykinin B2 (Homo sapiens, UniProt P30411); assay: Lead Profiling Screen radioligand binding
# [12] = target: Platelet Activating Factor (PAF) (Homo sapiens, UniProt P25105); assay: Lead Profiling Screen radioligand binding
# [13] = target: Dopamine D1 (Homo sapiens, UniProt P21728); assay: Lead Profiling Screen radioligand binding
# [14] = target: DAT (Mus musculus, UniProt Q61327); assay: dopamine uptake in mouse forebrain synaptosomes; assay type: biochemical; settings: 5 μM ML352
# Outline: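 Crude P2 synaptosomes from forebrains of male C57BL/6J mice (8–10 weeks), taken after decapitation under urethane. Incubated 10 min at 37 °C in Krebs bicarbonate buffer with 100 nM [3H]dopamine or [3H]serotonin ± test compound. Stopped on ice, rapidly filtered, counted by scintillation. Specific uptake defined with cocaine 1 μM (DAT) or citalopram 1 μM (SERT). Protein by BCA; n = 3.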
# [15] = target: Adrenergic β2 (Homo sapiens, UniProt P07550); assay: Lead Profiling Screen radioligand binding
# [16] = target: GABAB1A (Homo sapiens, UniProt Q9UBS5); assay: Lead Profiling Screen radioligand binding
# [17] = PBS solubility; assay type: physicochemical; settings: aqueous buffer
# [18] = target: Dopamine D42 (Homo sapiens, UniProt P21917, DEL265-296); assay: Lead Profiling Screen radioligand binding
# [19] = target: CHT (Mus musculus, UniProt Q8BGY9); assay: choline uptake in mouse forebrain synaptosomes; assay type: biochemical; settings: ML352 at 300 nM in saturation choline transport assays
# [20] = target: Adrenergic α2A (Homo sapiens, UniProt P08913); assay: Lead Profiling Screen radioligand binding
# [21] = test system: GABAA, Muscimol, Central; assay: Lead Profiling Screen radioligand binding; settings: 10 μM ML352
# [22] = target: Adenosine A3 (Homo sapiens, UniProt P0DMS8); assay: Lead Profiling Screen radioligand binding
# [23] = target: hCHT LV-AA (Homo sapiens, UniProt Q9GZV3, L531A/V532A); assay: [3H]choline uptake in HEK 293 cells transfected with hCHT LV-AA; assay type: cell-based; settings: ML352 at 200 or 800 nM in saturation choline transport assays
# [24] = pharmacokinetics in male Sprague-Dawley rats; settings: rat
# [25] = target: Muscarinic M1 (Homo sapiens, UniProt P11229); assay: Lead Profiling Screen radioligand binding
# [26] = test system: Glutamate, NMDA, Glycine; assay: Lead Profiling Screen radioligand binding; settings: 10 μM ML352
# [27] = target: P450 2D6 (Homo sapiens, UniProt P10635); assay: cytochrome P450 inhibition
# [28] = target: Bradykinin B1 (Homo sapiens, UniProt P46663); assay: Lead Profiling Screen radioligand binding
# [29] = target: Transporter, Norepinephrine (NET) (Homo sapiens, UniProt P23975); assay: Lead Profiling Screen radioligand binding
# [30] = test system: Calcium Channel L-Type, Benzothiazepine; assay: Lead Profiling Screen radioligand binding; settings: 10 μM ML352
# [31] = test system: Sodium Channel, Site 2; assay: Lead Profiling Screen radioligand binding; settings: 10 μM ML352
# [32] = target: Calcium Channel N-Type (Rattus norvegicus, UniProt Q02294); assay: Lead Profiling Screen radioligand binding
# [33] = target: Prostanoid EP4 (Homo sapiens, UniProt P35408); assay: Lead Profiling Screen radioligand binding
# [34] = target: hERG potassium channel (Homo sapiens, UniProt Q12809); assay: Lead Profiling Screen radioligand binding
# [35] = target: Sertonin (5-Hydroxytrptamine) 5-HT3 (Homo sapiens, UniProt P46098); assay: Lead Profiling Screen radioligand binding
# [36] = intrinsic clearance in hepatic microsomes; assay type: in vitro ADME; settings: human; predicted hepatic clearance from microsomal CLint
# Chain of Adrenergic α2A (P08913 whole entry): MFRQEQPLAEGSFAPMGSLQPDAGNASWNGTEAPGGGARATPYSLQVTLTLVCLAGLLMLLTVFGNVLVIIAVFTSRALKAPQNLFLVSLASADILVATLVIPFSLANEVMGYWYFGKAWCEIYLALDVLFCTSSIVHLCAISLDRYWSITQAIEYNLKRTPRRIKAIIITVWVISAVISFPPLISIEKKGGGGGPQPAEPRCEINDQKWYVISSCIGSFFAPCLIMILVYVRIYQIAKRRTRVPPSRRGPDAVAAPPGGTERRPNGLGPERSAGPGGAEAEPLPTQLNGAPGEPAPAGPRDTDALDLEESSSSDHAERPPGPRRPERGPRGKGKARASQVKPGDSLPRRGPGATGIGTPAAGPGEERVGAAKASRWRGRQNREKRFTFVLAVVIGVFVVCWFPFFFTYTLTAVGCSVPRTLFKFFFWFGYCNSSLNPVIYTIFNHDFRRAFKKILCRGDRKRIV
# Chain of Dopamine D1 (P21728 whole entry): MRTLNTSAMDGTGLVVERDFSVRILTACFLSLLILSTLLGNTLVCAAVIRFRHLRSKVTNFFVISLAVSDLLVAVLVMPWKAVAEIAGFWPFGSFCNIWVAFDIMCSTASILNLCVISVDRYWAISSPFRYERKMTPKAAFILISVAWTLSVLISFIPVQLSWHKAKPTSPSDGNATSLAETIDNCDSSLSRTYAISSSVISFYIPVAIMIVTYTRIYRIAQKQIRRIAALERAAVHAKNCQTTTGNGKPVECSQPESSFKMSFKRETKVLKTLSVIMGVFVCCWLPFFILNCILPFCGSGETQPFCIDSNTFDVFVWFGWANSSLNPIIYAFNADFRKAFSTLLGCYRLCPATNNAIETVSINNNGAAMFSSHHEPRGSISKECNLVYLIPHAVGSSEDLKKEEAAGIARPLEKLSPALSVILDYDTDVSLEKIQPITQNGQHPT
# Chain of Transporter, Serotonin (5-hydroxytryptamine) (SERT) (P31645 whole entry): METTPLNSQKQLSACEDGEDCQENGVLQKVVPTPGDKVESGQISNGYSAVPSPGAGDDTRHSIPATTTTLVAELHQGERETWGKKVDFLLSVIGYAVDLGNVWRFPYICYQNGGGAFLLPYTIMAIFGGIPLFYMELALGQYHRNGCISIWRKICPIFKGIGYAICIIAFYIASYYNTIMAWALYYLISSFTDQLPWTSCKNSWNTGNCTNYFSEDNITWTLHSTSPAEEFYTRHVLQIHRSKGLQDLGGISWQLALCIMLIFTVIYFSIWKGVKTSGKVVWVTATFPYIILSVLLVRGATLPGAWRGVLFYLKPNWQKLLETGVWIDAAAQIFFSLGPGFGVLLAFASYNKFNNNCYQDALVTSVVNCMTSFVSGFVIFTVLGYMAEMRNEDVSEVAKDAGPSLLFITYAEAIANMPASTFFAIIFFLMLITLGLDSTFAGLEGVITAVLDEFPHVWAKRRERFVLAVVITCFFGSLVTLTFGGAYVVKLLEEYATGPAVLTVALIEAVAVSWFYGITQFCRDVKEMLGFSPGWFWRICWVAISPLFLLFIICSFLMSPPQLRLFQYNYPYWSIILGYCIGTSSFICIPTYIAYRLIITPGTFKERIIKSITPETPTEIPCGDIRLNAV
# Chain of Prostanoid EP4 (P35408 whole entry): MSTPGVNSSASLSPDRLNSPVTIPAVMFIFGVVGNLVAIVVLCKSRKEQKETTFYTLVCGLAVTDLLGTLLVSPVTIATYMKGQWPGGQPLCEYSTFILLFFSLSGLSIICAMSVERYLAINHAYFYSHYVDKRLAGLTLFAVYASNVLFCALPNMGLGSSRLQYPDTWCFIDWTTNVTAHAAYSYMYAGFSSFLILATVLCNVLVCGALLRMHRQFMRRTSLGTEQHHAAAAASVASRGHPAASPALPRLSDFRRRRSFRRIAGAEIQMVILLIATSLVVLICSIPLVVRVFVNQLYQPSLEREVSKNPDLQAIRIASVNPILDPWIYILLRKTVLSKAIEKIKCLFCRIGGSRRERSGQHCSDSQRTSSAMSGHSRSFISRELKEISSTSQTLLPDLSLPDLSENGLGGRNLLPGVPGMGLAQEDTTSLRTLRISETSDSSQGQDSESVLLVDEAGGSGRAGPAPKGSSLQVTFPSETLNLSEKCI
# Chain of Transporter, Dopamine (DAT) (Q01959 whole entry): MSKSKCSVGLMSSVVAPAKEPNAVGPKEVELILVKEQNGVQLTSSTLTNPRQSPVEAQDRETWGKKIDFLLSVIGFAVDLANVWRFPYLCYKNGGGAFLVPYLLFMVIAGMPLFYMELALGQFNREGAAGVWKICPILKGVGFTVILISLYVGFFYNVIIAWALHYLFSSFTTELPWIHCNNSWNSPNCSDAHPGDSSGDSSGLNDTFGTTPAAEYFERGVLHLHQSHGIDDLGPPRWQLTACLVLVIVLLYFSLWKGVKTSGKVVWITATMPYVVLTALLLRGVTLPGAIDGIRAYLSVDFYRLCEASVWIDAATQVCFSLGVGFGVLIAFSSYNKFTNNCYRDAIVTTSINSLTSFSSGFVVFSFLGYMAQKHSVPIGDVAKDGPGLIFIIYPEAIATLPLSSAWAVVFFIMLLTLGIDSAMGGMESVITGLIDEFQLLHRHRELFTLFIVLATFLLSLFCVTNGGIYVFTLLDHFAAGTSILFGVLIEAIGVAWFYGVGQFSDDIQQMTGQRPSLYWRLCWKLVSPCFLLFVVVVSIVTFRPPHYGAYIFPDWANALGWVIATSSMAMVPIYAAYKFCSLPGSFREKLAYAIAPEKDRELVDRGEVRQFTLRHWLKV
# Chain of Sertonin (5-Hydroxytrptamine) 5-HT3 (P46098 24-478): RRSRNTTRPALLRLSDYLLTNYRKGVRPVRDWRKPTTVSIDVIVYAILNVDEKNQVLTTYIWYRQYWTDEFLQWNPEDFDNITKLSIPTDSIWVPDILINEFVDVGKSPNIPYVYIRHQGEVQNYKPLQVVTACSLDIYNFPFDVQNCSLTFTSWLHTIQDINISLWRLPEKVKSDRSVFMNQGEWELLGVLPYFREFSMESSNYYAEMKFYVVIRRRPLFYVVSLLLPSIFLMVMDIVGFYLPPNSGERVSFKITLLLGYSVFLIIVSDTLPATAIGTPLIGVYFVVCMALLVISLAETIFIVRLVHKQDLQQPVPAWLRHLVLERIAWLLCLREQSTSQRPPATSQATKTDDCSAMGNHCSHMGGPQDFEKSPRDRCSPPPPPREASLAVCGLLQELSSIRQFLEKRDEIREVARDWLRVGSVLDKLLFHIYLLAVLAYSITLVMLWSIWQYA
# Chain of Bradykinin B2 (P30411 whole entry): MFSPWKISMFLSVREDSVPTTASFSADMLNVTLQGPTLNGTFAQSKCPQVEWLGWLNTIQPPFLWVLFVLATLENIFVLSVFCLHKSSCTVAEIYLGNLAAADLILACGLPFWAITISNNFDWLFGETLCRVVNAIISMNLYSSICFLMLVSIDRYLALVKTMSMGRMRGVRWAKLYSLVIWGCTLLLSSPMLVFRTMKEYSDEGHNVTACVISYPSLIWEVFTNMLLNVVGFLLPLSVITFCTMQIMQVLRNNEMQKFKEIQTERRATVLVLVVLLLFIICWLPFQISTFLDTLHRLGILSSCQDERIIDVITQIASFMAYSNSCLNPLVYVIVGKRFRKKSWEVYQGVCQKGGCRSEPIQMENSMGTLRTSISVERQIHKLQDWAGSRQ
# Chain of hCHT LV-AA (Q9GZV3 whole entry L531A/V532A): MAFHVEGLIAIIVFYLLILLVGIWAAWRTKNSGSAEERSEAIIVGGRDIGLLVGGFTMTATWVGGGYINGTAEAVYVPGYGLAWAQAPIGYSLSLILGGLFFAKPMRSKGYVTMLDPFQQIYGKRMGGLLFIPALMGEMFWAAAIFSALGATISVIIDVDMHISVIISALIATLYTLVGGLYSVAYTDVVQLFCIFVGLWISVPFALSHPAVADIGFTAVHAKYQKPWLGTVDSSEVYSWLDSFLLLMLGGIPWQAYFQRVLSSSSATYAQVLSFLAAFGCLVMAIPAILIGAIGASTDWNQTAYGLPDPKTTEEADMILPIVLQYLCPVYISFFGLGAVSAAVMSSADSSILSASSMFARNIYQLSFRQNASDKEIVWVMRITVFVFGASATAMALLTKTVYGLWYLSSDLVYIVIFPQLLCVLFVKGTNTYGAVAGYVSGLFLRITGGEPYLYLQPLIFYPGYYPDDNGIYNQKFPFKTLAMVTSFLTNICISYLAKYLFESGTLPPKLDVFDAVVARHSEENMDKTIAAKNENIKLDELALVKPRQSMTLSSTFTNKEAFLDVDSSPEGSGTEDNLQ
# Chain of Muscarinic M1 (P11229 whole entry): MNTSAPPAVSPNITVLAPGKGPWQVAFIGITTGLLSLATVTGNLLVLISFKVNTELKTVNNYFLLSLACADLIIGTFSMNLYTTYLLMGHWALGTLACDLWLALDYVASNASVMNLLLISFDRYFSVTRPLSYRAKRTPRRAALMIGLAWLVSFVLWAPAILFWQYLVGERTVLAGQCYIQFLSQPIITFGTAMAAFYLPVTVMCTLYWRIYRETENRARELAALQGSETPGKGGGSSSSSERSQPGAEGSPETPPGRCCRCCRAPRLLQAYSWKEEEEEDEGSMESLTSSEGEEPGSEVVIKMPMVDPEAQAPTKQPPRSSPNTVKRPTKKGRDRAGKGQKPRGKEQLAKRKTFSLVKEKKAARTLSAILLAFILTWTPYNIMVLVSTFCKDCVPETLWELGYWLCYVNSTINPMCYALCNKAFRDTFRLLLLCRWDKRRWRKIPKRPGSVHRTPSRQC
# Chain of Opiate δ1 (OP1, DOP) (P41143 whole entry): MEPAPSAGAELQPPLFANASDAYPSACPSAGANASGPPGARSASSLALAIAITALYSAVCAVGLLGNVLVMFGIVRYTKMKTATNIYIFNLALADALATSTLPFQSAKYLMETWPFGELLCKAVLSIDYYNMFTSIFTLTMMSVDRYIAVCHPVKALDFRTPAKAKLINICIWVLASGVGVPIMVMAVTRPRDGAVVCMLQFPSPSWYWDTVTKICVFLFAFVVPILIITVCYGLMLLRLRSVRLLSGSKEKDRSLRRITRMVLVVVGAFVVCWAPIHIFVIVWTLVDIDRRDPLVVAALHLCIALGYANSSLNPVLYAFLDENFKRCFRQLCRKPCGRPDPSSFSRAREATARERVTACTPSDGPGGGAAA
smiles,measurement,setting,value
"COc1ccc(C(=O)NCc2cc(C(C)C)no2)cc1OC1CCN(C)CC1 [ML352, N-((3-isopropylisoxazol-5-yl)methyl)-4-methoxy-3-((1-methylpiperidin-4-yl)oxy)benzamide]",inhibition at 10 µM,[1],4%
same,Kp at […],[2],0.2
same,inhibition at 10 µM,[3],3%
same,inhibition at 10 µM,[4],-2%
same,inhibition at 10 µM,[5],-5%
same,% inhibition,[6],4%
same,% inhibition,[7],–2%
same,inhibition at 10 µM,[8],-3%
same,inhibition at 10 µM,[9],2%
same,CLhep,[10],40.3 mL/min/kg
same,inhibition at 10 µM,[11],-3%
same,inhibition at 10 µM,[12],-4%
same,inhibition at 10 µM,[13],9%
same,inhibition of DAT,[14],fails to inhibit
same,inhibition at 10 µM,[15],43%
same,inhibition at 10 µM,[16],-9%
same,solubility,[17],98.2 ± 1.1 µM
same,inhibition at 10 µM,[18],-3%
same,mode of choline uptake inhibition,[19],noncompetitively inhibits
same,inhibition at 10 µM,[20],43%
same,% inhibition,[21],9%
same,inhibition at 10 µM,[22],4%
same,mode of choline uptake inhibition,[23],noncompetitively inhibits
same,clearance,"[24]; in vivo, iv, 1 mg/kg",107 mL/min/kg
same,half-life,"[24]; in vivo, iv, 1 mg/kg",30 min
same,AUC,"[24]; plasma, iv, 1 mg/kg",150 ng·h/mL
same,AUC,"[24]; plasma, po, 2.3 mg/kg",77.5 ng·h/mL
same,Cmax,"[24]; plasma, po, 2.3 mg/kg",32.6 ng/mL
same,Tmax,"[24]; plasma, po, 2.3 mg/kg",15 min
same,bioavailability,"[24]; plasma, po, 2.3 mg/kg",22%
same,inhibition at 10 µM,[25],32%
same,% inhibition,[26],4%
same,IC50,[27],> 30 µM
same,inhibition at 10 µM,[28],6%
same,inhibition at 10 µM,[29],12%
same,% inhibition,[30],3%
same,% inhibition,[31],20%
same,inhibition at 10 µM,[32],-1%
same,inhibition at 10 µM,[33],-7%
same,inhibition at 10 µM,[34],16%
same,inhibition at 10 µM,[35],2%
same,CLhep,[36],6.9 mL/min/kg
